CHRM1 agonist: human M1 muscarinic receptor agonism; activation, % at 3 µM; 360,000 compounds, 0.33% hits; AID 588814; P11229; CHO-K1 hM1, Fluo-8 calcium fluorescence, agonist mode; 0% DMSO, 100% acetylcholine EC100;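 active means activation above the run's mean compound activation plus 3 SD, cut at about 16% in these data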;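 further: peak over basal fluorescence ratio within a 140 s kinetic read after compound addition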
Target sequence (P11229 whole entry, looked up): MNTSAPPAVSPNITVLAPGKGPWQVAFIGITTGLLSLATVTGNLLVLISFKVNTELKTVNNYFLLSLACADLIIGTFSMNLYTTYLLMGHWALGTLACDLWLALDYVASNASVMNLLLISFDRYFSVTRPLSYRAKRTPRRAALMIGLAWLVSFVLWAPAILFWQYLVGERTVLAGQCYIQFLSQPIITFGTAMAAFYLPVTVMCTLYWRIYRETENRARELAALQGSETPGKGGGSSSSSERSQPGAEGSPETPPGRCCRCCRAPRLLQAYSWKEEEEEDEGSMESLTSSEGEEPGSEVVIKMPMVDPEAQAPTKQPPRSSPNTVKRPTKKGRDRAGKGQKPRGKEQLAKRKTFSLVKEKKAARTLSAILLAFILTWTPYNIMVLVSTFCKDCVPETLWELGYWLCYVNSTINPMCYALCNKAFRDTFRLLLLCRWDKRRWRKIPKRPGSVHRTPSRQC
TAAR1 antagonist: human TAAR1 antagonism; Q96RJ0; CHO RD-HGA16 TAAR1, Fluo-8 calcium fluorescence, antagonist; inhibition, % at 3 µM; 360,000 compounds, 1.5% hits;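 active means inhibition above a per-plate cutoff, the mean inhibition of test compounds on that plate plus 3 SD, cut at about 49% in these data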
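Test system – hTAAR1-expressing CHO RD-HGA16 cells, Gα16-coupled · Also added – β-PEA at EC80 concentration, post-compound challenge · Compound – 3 µM, single point · Incubation – dye loading 75 min at 37 °C, then 30 min room temperature · Measured by – Fluo-8 intracellular calcium dye fluorescence, real-time kinetic reads · Benchmarks – vehicle and agonist controls · Replicates – singlicate, one well per test compound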
M1 antag: human CHRM1 antagonism | P11229 | CHO-K1 hM1, Fluo-8 calcium fluorescence, ACh EC80 antagonist | inhibition, % at 3 µM | 360,000 compounds, 1.3% hits;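 active means percent inhibition above its own plate's cutoff, namely the mean of that plate's compound wells plus 3 SD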;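 further: peak over basal fluorescence ratio during 140 s after agonist addition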
TAAR1 ag: agonists of human TAAR1 | Q96RJ0 | CHO RD-HGA16 TAAR1, Fluo-8 calcium fluorescence; vehicle wells 0%, saturating PEA agonist 100% | activation, % at 3 µM | 360,000 compounds, 0.99% hits | AID 624467;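 active means activation above the mean activation of all test compounds in the run plus 3 SD, cut at about 38% in these data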
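Assay system: CHO-derived RD-HGA16 cells with stable Gα16 and human TAAR1; timing: 17-24 h seeding, 75 min 37 °C dye, 30 min RT; read-out: % activation from peak over basal fluorescence ratio, DMSO-to-PEA scaled; measured by: kinetic Fluo-8 calcium fluorescence; benchmarks: low control DMSO, high control PEA (EC100); doses: 3 µM single concentration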
M1 PAM: potentiates human M1 receptor response to acetylcholine | P11229 | activation, % at 3 µM | 360,000 compounds, 0.088% hits | CHO-K1 hM1, Fluo-8 calcium fluorescence, ACh EC20; 0% = ACh EC20, 100% = maximal ACh; in the data active means activation above about 19%, passing the limit was not always enough
A number is an active result; n = inactive; x = no result given; ! = not active in a repeat. Compounds with a hit are over-represented: about 3.4% of the library has one in this group of screens.

SMILES | CHRM1 agonist | TAAR1 antagonist | M1 antag | TAAR1 ag | M1 PAM
Cc1cccc(NC(=O)C2CCN(S(=O)(=O)c3c(C)noc3/C=C/c3ccco3)CC2)n1 | n | n | n | n | n
CCN(CC)CC(=O)NN=C(c1ccccc1)c1ccccc1 | n | n | 27.3 | n | n
COc1cc(NC(=O)c2cc(C)on2)cc(C(=O)Nc2cccc(C(F)(F)F)c2)c1 | n | 54! | n | n | n
CCc1ccc2nc(N(CCCN(C)C)C(=O)c3ccc(S(=O)(=O)N4CCCC4)cc3)sc2c1 | n | n | 39.0 | n | n
Cc1ccc(-c2nnc(Nc3ccc(O)cc3)c3ccccc23)cc1S(=O)(=O)NCCO | n | n | n | n | n
O=c1c2ccccc2[nH]c(=S)n1CCc1ccccc1 | n | n | n | n | n
CN(Cc1nccn1C)C(=O)c1ccc(OC2CCN(CCc3ccccc3)CC2)cc1 | n | n | 46.9 | n | n
COc1ccc(CCNC(=O)C(=O)NCC2OCCN2S(=O)(=O)c2cc(F)ccc2F)cc1 (stereo unspecified) | n | 55 | n | n | n
Cc1cc(NC(=O)CS(=O)(=O)c2cn(Cc3cccc(C(F)(F)F)c3)c3ccccc23)no1 | 18.1 | n | n | n | n
CCN(c1ccccc1)S(=O)(=O)c1ccc(C(=O)NCC(c2cccs2)N(C)C)cc1 (stereo unspecified) | n | n | 36 | n | n
Cc1ccc(SC(C)C(=O)Nc2ccc(S(=O)(=O)N3CCOCC3)cc2)cc1 (stereo unspecified) | n | n | n | 39 | n
CCOC(=O)N(C)C[C@H]1OCc2cn(nn2)CCCC(=O)N([C@@H](C)CO)C[C@@H]1C | x | n | x | n | x
CCOC(=O)C1(CCOc2ccccc2)CCN(Cc2nccn2CC)CC1 | n | n | 27.1 | n | n
O=C(NCCc1ccccc1)C1CCCN(S(=O)(=O)c2cccnc2)C1 (stereo unspecified) | n | n | n | 40 | n
COc1ccc([C@@H]2CC(=O)[C@@H]3CN(S(=O)(=O)c4ccc(C)cc4)[C@H](c4cccc(Cl)c4)C[C@@H]3N2S(=O)(=O)c2ccccc2)cc1 | n | n | n | n | n
Cc1oc2c(c(C)nn2-c2ccccc2)c(=O)c1Cl | x | n | x | n | x
C[N+]1(C)CC[C@H](OC(=O)[C@@](O)(c2ccccc2)C2CCCC2)C1 | n | n | 99.5 | n | n
CCOC(=O)NCc1ccc(S(=O)(=O)Nc2ccc(C)cc2)cc1 | n | n | n | 44.1 | n
CCOC(=O)C1=CCN(S(=O)(=O)c2ccc(Br)cc2)C1c1ccc(F)cc1 (stereo unspecified) | x | n | x | n | x
Nc1c(-c2ccccc2)n[nH]c1-c1ccccc1 | n | n | 103.8 | n | n
CC1CCN(CC(=O)Nc2ccc(S(=O)(=O)NC3CC3)cc2)CC1 | n | n | 74 | n | n
COc1ccc(CN(C)C(=O)C(CCSC)NS(=O)(=O)c2ccc3c(c2)OCCO3)c(OC)c1OC (stereo unspecified) | n | 56 | n | n | n
CCN(CC)CCn1c2ccccc2c2nc3ccccc3nc21 | n | n | n | n | n
Cc1cnc(NC(=O)CSc2ccc(Cl)cc2)s1 | n | n | n | n | n
CC(NC(=O)COC(=O)Cc1ccc(Cl)cc1)c1ccccc1 (stereo unspecified) | n | n | n | n | n
SMILES | CHRM1 agonist | TAAR1 antagonist | M1 antag | TAAR1 ag | M1 PAM
CN(C(=O)COC(=O)c1ccc(S(=O)(=O)N2CCCC2)cc1)c1ccccc1 | n | n | 50 | n | n
O=C(NCc1ccccc1)C1C(=O)Nc2ccccc2C(=O)N1c1ccc2c(c1)OCCO2 (stereo unspecified) | x | n | x | n | x
Cn1c(CCN2CCN(c3ccccn3)CC2)nc2cc(NC(=O)COc3ccccc3)ccc21 | n | n | 58 | n | n
Cc1ccc(C)n1-n1c(C)nc2sc3c(c2c1=O)CCCCC3 | n | n | 28 | n | n
Cc1cc(=O)[nH]c(SCC(=O)N2CCN(C(c3ccccc3)c3ccccc3)CC2)n1 | n | n | 52 | n | n
CCCCCCCCOc1ccc(C2CC(=O)NC2=O)cc1 (stereo unspecified) | n | n | n | n | n
S=C1NC2(CCCCCC2)NN1c1ccccc1 | x | n | x | n | x
COC(=O)[C@]12C[C@H](CC(=O)NCc3cccc4ccccc34)C(=O)N(Cc3ccc4c(c3)OCO4)C1=C[C@H](COCc1ccccc1)O[C@@H]2C | x | n | x | n | x
COC(=O)[C@@]1(Cc2ccc(F)cc2)[C@H]2c3cc(C(=O)N(C)C)n(CCCNc4ncc(C(F)(F)F)cc4Cl)c3C[C@H]2CN1C(=O)c1ccccc1 | x | n | x | n | x
O=C(Nc1ccncc1)Nc1ccc(F)c(Cl)c1 | n | n | n | 49 | n
CCN(CC)CCC#CC(O)(c1ccccc1)c1ccccc1 | n | n | 98.8 | n | n
CC(C)CCn1c(=O)c2sccc2n2c(CCCC(=O)N3CCN(c4ccccn4)CC3)nnc12 | n | n | n | n | n
O=C(CN1CCCCC1)NN(Cc1ccccc1)c1ccccc1 | n | n | 61.3 | n | n
COc1cccc2sc(N(CCCN(C)C)C(=O)c3ccc(S(=O)(=O)N4CCc5ccccc5C4)cc3)nc12 | n | n | n | n | n
COc1ccc(Br)cc1/C=N/n1c(COc2ccccc2)n[nH]c1=S | n | n | n | n | n
COC(=O)c1ccc2nc(-c3ccc(OC)c(OC)c3)c(Cc3cccc(F)c3)n2c1 | x | n | x | n | x
CN(CC(=O)NC1CCN(Cc2ccccc2)CC1)S(=O)(=O)c1ccc(Cl)cc1 | n | n | n | n | n
O=C(COc1ccc(C(=O)c2ccc(F)cc2)cc1)Nc1cccc(S(=O)(=O)N2CCOCC2)c1 | n | 62 | n | n | n
CCOc1cccc(C(=O)Nc2ccc(NC(=O)c3ccccc3)c(C)c2)c1 | n | n | n | n | n
Cc1cccc(NC(=O)COC(=O)c2cccc3c2C(=O)c2ccccc2C3=O)c1C | n | n | 29.0 | n | n
CN(C)c1ccc2nc3c(=O)[nH]c(=O)nc-3n(CC(O)C(O)C(O)CO)c2c1 (stereo unspecified) | 18 | n | n | n | n
CCOc1ccc(S(=O)(=O)NCCC(=O)N(C)Cc2cccs2)cc1 | n | n | n | n | n
O=S1(=O)C[C@H](N2CCN(CCO)CC2)[C@@H](COCc2ccccc2)N1 | n | n | n | n | n
CC[C@@]1(C(=O)OC)N[C@H](CN(C)C(=O)c2ccccc2)[C@@H]2C(=O)N(Cc3ccccc3)C(=O)[C@@H]21 | n | n | n | n | n
CCCCCCCCN1C(=O)[C@@H](CC(=O)NCCCN2CCCC2=O)C[C@@]2(C(=O)OC)C1=C[C@H](C1CCCC1)O[C@@H]2C | x | n | x | n | x
FC(F)(F)c1nc(-c2cccs2)ncc1-c1nnnn1-c1ccc(Cl)cc1 | n | 59 | n | n | n
CN1CCN(Cc2nnc(-c3ccccc3)o2)CC1 | n | n | n | n | n
NC(=O)c1ncn([C@@H]2O[C@H](C(=O)N[C@H](Cc3ccccc3)C(=O)N3CCN(c4ccc(Cl)cn4)CC3)[C@@H](O)[C@H]2O)n1 | x | n | x | n | x
CS(=O)(=O)N1CCc2cc(S(=O)(=O)Nc3ccc4c(c3)OCCO4)ccc21 | n | n | 33 | n | n

Compound activity (PubChem BioAssay)
